According to ChEMBL document CHEMBL1122730, “Synthesis and pharmacological evaluation of indanpropionic acids as uterine relaxants” (1984):

Columns and labels:
Mus musculus [1] = species: Mus musculus; test: Compounds were evaluated for the percent recovery of the contraction induced by KCL in the isolated mouse uterus at a concentration 10 E -4 M; assay type: functional
Outline: (§1)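 KCl (54 mM) served as agonist in the uterine strip. After the 5-min KCl response with the test agent present, the tissue was washed 20 min and challenged again with KCl for 5 min. The recovery response was expressed as integrated force, as a % of the mean of two initial control KCl responses.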

Mus musculus [2] = species: Mus musculus; test: Compounds were evaluated for the percent recovery of the contraction induced by KCL in the isolated mouse uterus at a concentration 10 E -5M; assay type: functional; outline: as §1
Mus musculus [3] = species: Mus musculus; test: Compounds were evaluated for the percent recovery of the contraction induced by KCL in the isolated mouse uterus at a concentration 10 E -6M; assay type: functional; outline: as §1
Mus musculus [4] = species: Mus musculus; test: Compounds were evaluated for the percent recovery of the contraction induced by PGF2-alpha in the isolated mouse uterus at a concentration 10 E -4 M; assay type: functional, tissue-based
Outline: (§2)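 Recovery after PGF2α challenge: following a 5-min PGF2α (10^-7 M) response with the test agent present, the tissue was washed 20 min with physiological medium, then re-exposed to 10^-7 M PGF2α for 5 min. The integrated contractile force was expressed as a % of the mean of two initial control PGF2α responses.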

Mus musculus [5] = species: Mus musculus; test: Compounds were evaluated for the percent recovery of the contraction induced by PGF2-alpha in the isolated mouse uterus at a concentration 10 E -5 M; assay type: functional; outline: as §2
Mus musculus [6] = species: Mus musculus; test: Compounds were evaluated for the percent recovery of the contraction induced by PGF2-alpha in the isolated mouse uterus at a concentration 10 E -6 M; assay type: functional; outline: as §2
Mus musculus [7] = species: Mus musculus; test: Compounds were evaluated for the percent recovery of the contraction induced by PGF2-alpha in the isolated mouse uterus at a concentration 3X 10 E -5 M; assay type: functional; outline: as §2
Mus musculus [8] = species: Mus musculus; test: (§3) Inhibitory effect for the contraction induced by BaCl2 in [Ca2+] containing buffer in the isolated mouse uterus at a concentration 10 E -4 M.; assay type: functional
Outline: (§4)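 BaCl2 (2.2 × 10^-4 M) stimulated the uterine strip, in Ca2+-containing or Ca2+-free buffer. Two 5-min control responses were taken, each with a 20-min washout. The test agent was added 5 min before BaCl2. The integrated contractile force was expressed as a % of the mean control response.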

Mus musculus [9] = species: Mus musculus; test: (§5) Inhibitory effect for the contraction induced by BaCl2 in [Ca2+] free buffer in the isolated mouse uterus at a concentration 10 E -4 M.; assay type: functional; outline: as §4
Mus musculus [10] = species: Mus musculus; test: Inhibitory effect against contraction induced by KCL in the isolated mouse uterus at a concentration of 10 E -6 M; assay type: functional
Outline: (§6)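 KCl (54 mM) replaced PGF2α as the stimulus. After 30-min equilibration, two 5-min control KCl responses were taken, each with a 20-min washout. The test agent was then preincubated 5 min before KCl was added. The integrated force over 5 min was expressed as a % of the mean of the two controls. Compounds were in NaOH, neutralised to pH 7.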

Mus musculus [11] = species: Mus musculus; test: Inhibitory effect against contraction induced by PGF2-alpha in the isolated mouse uterus at a concentration of 10 E -4 M; assay type: functional
Outline: (§7)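 Uterine strips were equilibrated 30 min, then given two 5-min control responses to PGF2α (10^-7 M), each followed by a 20-min washout. The test agent was in the bath 5 min before 10^-7 M PGF2α was added. The integrated contractile force over 5 min was taken as a % of the mean of the two controls. Agents were dissolved in 0.25 N NaOH and diluted with water to pH 7.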

Mus musculus [12] = species: Mus musculus; test: Inhibitory effect against contraction induced by PGF2-alpha in the isolated mouse uterus at a concentration of 10 E -5 M; assay type: functional; outline: as §7
Mus musculus [13] = species: Mus musculus; test: Inhibitory effect against contraction induced by PGF2-alpha in the isolated mouse uterus at a concentration of 10 E -6 M; assay type: functional; outline: as §7
Mus musculus [14] = species: Mus musculus; test: Inhibitory effect against contraction induced by PGF2-alpha in the isolated mouse uterus at a concentration of 3X10 E -5 M; assay type: functional; outline: as §7
Mus musculus [15] = species: Mus musculus; test: as §3; assay type: functional; outline: as §4; remark: listed apart in the source
Mus musculus [16] = species: Mus musculus; test: Inhibitory effect against contraction induced by KCL in the isolated mouse uterus at a concentration of 10 E -4 M; assay type: functional; outline: as §6
Mus musculus [17] = species: Mus musculus; test: Inhibitory effect against contraction induced by KCL in the isolated mouse uterus at a concentration of 10 E -5 M; assay type: functional; outline: as §6
Mus musculus [18] = species: Mus musculus; test: as §5; assay type: functional; outline: as §4; remark: listed apart in the source
Mus musculus [19] = species: Mus musculus; test: Inhibitory effect against contraction induced by PGF2-alpha in the isolated mouse uterus at a concentration of 10 E -4M; assay type: functional; outline: as §7

| SMILES | Recovery (Mus musculus [1]) | Recovery (Mus musculus [2]) | Recovery (Mus musculus [3]) | Recovery (Mus musculus [4]) | Recovery (Mus musculus [5]) | Recovery (Mus musculus [6]) | Recovery (Mus musculus [7]) | Recovery (Mus musculus [8]) | Recovery (Mus musculus [9]) | inhibition at 1 µM (Mus musculus [10]) | inhibition at 100 µM (Mus musculus [11]) | inhibition at 10 µM (Mus musculus [12]) | inhibition at 1 µM (Mus musculus [13]) | inhibition at 30 µM (Mus musculus [14]) | inhibition at 100 µM (Mus musculus [15]) | inhibition at 100 µM (Mus musculus [16]) | inhibition at 10 µM (Mus musculus [17]) | inhibition at 100 µM (Mus musculus [18]) | inhibition at 100 µM (Mus musculus [19]) |
| --- | --- | --- | --- | --- | --- | --- | --- | --- | --- | --- | --- | --- | --- | --- | --- | --- | --- | --- | --- |
| CCC[C@@]1(CCC(=O)O)Cc2cc(OCc3ccccc3)c(OCc3ccccc3)cc2[C@H]1O | 85.8% | 84.2% | 86.1% | 82.8% | 81.8% | 88.7% | 79.7% | 105% | 39.4% | 1.2% | 67.1% | 17.2% | 0% | 36.4% | 48.1% | 53.2% | 9.4% | 88.2% |  |
| CCC1(CCC(=O)O)Cc2cc(OCc3ccccc3)ccc2C1=O (stereo not drawn) |  |  |  | 70.4% | 69.3% |  |  |  |  |  |  | 27.3% |  |  |  |  |  |  | 44.4% |
| CCCC1(CCC(=O)O)Cc2cc(OCc3ccccc3)ccc2C1=O (stereo not drawn) |  |  |  | 85.3% | 85.5% |  |  |  |  |  | 42% | 6.4% |  |  |  |  |  |  |  |
| O=C(O)CCC1(CCC(=O)O)Cc2cc(OCc3ccccc3)ccc2C1=O | 105% | 106% |  | 91.1% | 79.9% |  |  |  |  |  | 6.5% | 10.5% |  |  |  | 1.9% | 8.3% |  |  |
| CCCCC1(CCC(=O)O)Cc2cc(OCc3ccccc3)ccc2C1O (stereo not drawn) |  |  |  | 104% | 91.7% |  |  |  |  |  | 20.4% | 0.5% |  |  |  |  |  |  |  |
